Measurements from publication PMC6209313 (Molecular Pharmaceutics, 2018).
≈ marks a conversion by molar mass, not a printed value. Where two headings read alike, the source gives them in different places.

Legend:
Dose number = assay type: physicochemical; conditions: for Do value: 80% loading, lipid-rich LBFs after digestion, maximum-value of 0.5 observed; for Do 80%: 80% of maximum drug load, 45 mL digestion medium; for lipolysis Do: applied drug load during in vitro lipolysis
[1] = Drug solubility in lipolysis medium; assay type: physicochemical; conditions: for solubility fold-increase between dispersion and digestion media: IIIA-LC; for solubility at 24 h: dispersion medium of blank (placebo) LBF lipolysis, all LBFs, pH 6.5
Method in brief: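 Placebo LBF digested in pH 6.5 buffer (2 mM Tris-maleate, 1.4 mM CaCl2·2H2O, 150 mM NaCl, FaSSIF 3.0 mM taurocholate/0.75 mM lecithin), 37 °C, porcine pancreatin. Media sampled at 10 min dispersion and 60 min digestion, lipase inhibited with 4-bromophenyl boronic acid, centrifuged. Supernatant shaken with excess crystalline drug at 37 °C, pH readjusted to 6.5. HPLC at 5 h and 24 h; value is mean of 24 h triplicates.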

[2] = Acid/base/neutral class and ionization at the pH of lipolysis; assay type: physicochemical; conditions: pH 6.5
[3] = Maximum drug loading capacity; assay type: physicochemical; conditions: 37 °C, mean (sd)
[4] = cited from earlier work; for solid form of precipitate during digestion: in vitro digestion of LBFs ref 11-17; for solid form of precipitate during dispersion: dispersion (dilution in bile) ref 13; for solid form of precipitate in vitro and in vivo: drug loaded into LBFs ref 41
[5] = In vitro lipolysis of drug-loaded IIIB-MC, quantification of precipitated drug; assay type: physicochemical; conditions: for degree of precipitated drug: 60 min of digestion; for precipitation during lipolysis at 80% loading: data not shown
[6] = Solid state characterization of drug precipitate; assay type: physicochemical; conditions: IIIB-MC, 60 min of digestion, PLM and Raman
Method in brief: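 Drug-loaded IIIB-MC (1.25 g in 45 mL medium, pH-stat 6.5, 37 °C) digested with pancreatin. The pellet at 60 min was imaged immediately by crossed-polarizer light microscopy. Raman used 785 nm at 400 mW over 100–1890 cm–1, with SNV baseline correction and blank-pellet background correction. References were crystalline drug, blank and drug-spiked blank pellets, and melt-quenched amorphous drug.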

Row | SMILES | Do 80% (Dose number; IIIA-LC) | Do 80% (Dose number; IIIB-MC) | Do 80% (Dose number; IV) | maximum drug loading capacity (loading) ([3]; IIIA-LC) | maximum drug loading capacity (loading) ([3]; IIIB-MC) | maximum drug loading capacity (loading) ([3]; IV) | solid form of precipitate during digestion [4] | solid form of precipitated drug in the pellet [6] | other results
1 | O=C(CCCN1CCC(O)(c2ccc(Cl)cc2)CC1)c1ccc(F)cc1 [Haloperidol] | 0.0 | 0.1 | 0.4 | 3.9 (1.2) mg/g | 17.7 (1.2) mg/g | 21.5 (2.1) mg/g |  |  | Do value (Dose number): ≤ 1; solubility fold-increase between dispersion and digestion media [1]: 11 fold; extent of ionization [2]: 99%
2 | CCC(C)(C)C(=O)O[C@H]1C[C@@H](C)C=C2C=C[C@H](C)[C@H](CC[C@@H]3C[C@@H](O)CC(=O)O3)[C@H]21 [Simvastatin] |  |  |  |  |  |  | amorphous form |  | 
3 | Cc1c(Cl)cccc1Nc1ccccc1C(=O)O [Tolfenamic acid] |  |  |  |  |  |  | crystalline form |  | 
4 | COc1ccc2c(c1)c(CC(=O)O)c(C)n2C(=O)c1ccc(Cl)cc1 [Indomethacin] | 0.7 | 1.6 | 2.4 | 31.9 (1.1) mg/g | 84.7 (3.5) mg/g | 121.3 (4.2) mg/g |  | crystalline and amorphous mixture | degree of precipitated drug [5]: 2%; precipitation during lipolysis at 80% loading [5]: did not precipitate; solubility at 24 h [1]: 1500 to 1700 µg/mL (≈ 4.19 to 4.75 mM)
5 | COc1ccccc1OCCNCC(O)COc1cccc2[nH]c3ccccc3c12 (stereo not shown) [Carvedilol] |  |  |  |  |  |  | amorphous form |  | solid form of precipitate during dispersion [4]: crystalline form
6 | C#C[C@]1(O)CC[C@H]2[C@@H]3CCC4=Cc5oncc5C[C@]4(C)[C@H]3CC[C@@]21C [Danazol] | 4.9 | 9.5 | 13.5 | 16.4 (0.7) mg/g | 38.8 (1.4) mg/g | 50.1 (1.2) mg/g | crystalline form | crystalline form | lipolysis Do (Dose number; IIIB-MC): 4.8; solid form of precipitate in previous in vitro lipolysis studies [4]: crystalline form; solid form of precipitate in vitro and in vivo [4]: crystalline form
7 | CC(C)OC(=O)C(C)(C)Oc1ccc(C(=O)c2ccc(Cl)cc2)cc1 [Fenofibrate] |  |  |  |  |  |  | crystalline form |  | solid form of precipitate in vitro and in vivo [4]: crystalline form
8 | CC(=O)N1CCN(c2ccc(OCC3COC(Cn4ccnc4)(c4ccc(Cl)cc4Cl)O3)cc2)CC1 (stereo not shown) [Ketoconazole] | 0.2 | 0.5 | 1.4 | 9.7 (1.2) mg/g | 23.0 (1.0) mg/g | 29.9 (1.5) mg/g |  |  | Do value (Dose number): ≤ 1; solubility fold-increase between dispersion and digestion media [1]: 2 fold; extent of ionization [2]: 42%
9 | CCOC(=O)C1=C(C)NC(C)=C(C(=O)OC)C1c1cccc(Cl)c1Cl (stereo not shown) [Felodipine] | 6.8 | 9.1 | 11.1 | 75.4 (4.7) mg/g | 176.2 (2.1) mg/g | 218.0 (9.3) mg/g |  | crystalline and amorphous mixture | lipolysis Do (Dose number; IIIB-MC): 9.1
10 | CCOC(=O)N1CCC(=C2c3ccc(Cl)cc3CCc3cccnc32)CC1 [Loratidine] |  |  |  |  |  |  | crystalline form |  | solid form of precipitate during dispersion [4]: crystalline form
11 | O=C(Nc1ccc([N+](=O)[O-])cc1Cl)c1cc(Cl)ccc1O [Niclosamide] | 14.5 | 54.6 | 55.8 | 13.6 (0.4) mg/g | 50.9 (1.6) mg/g | 80.7 (4.5) mg/g |  | hydrate form | lipolysis Do (Dose number; IIIB-MC): 11.1; solubility at 24 h [1]: < 80 µg/mL
12 | C(=C\c1ccccc1)/CN1CCN(C(c2ccccc2)c2ccccc2)CC1 [Cinnarizine] | 0.2 | 0.5 | 2.1 | 34.5 (3.2) mg/g | 41.8 (0.7) mg/g | 43.2 (1.7) mg/g | amorphous character or in a molecular dispersion with digestion components |  | Do value (Dose number): ≤ 1; solubility fold-increase between dispersion and digestion media [1]: 6 fold; extent of ionization [2]: 90%; solid form of precipitated material ([4]; pH 4.0, 5.5, and 6.5 (ionized) ref 12): noncrystalline; solid form of precipitated material ([4]; pH 8.0 (unionized) ref 12): crystalline
13 | COC1=CC(=O)C[C@@H](C)[C@]12Oc1c(Cl)c(OC)cc(OC)c1C2=O [Griseofulvin] | 1.4 | 2.9 | 4.6 |  |  |  |  | crystalline form | degree of precipitated drug [5]: 11%; precipitation during lipolysis at 80% loading [5]: did not precipitate
